Data on two compounds can be found in ChEMBL document CHEMBL4376862, “Synthesis and evaluation of novel chlorophyll a derivatives as potent photosensitizers for photodynamic therapy” (Eur J Med Chem, 2020).

pIC50: −log10 of the molar value. Active and inactive are the calls of the source. The calls are words filed in the database; no cut-off is given here.

For data set [1], the system named is A549. Description: Phototoxicity against human A549 cells assessed as reduction in cell proliferation irradiated with 1 J/cm2 of 650 nanometer laser light preincubated for 24 hrs measured after 48 hrs by MTT assay. It counts as functional, cell-based. As to conditions: A549, light or radiation study. The procedure, abridged: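 A549 cells seeded 5×10^4 cells/100 µL per well, given […] for 24 h, then 650 nm semiconductor laser at 1 J/cm2 (25 mW/cm2, 40 s); MTT 4 h, absorbance 570 nm; viability vs control; triplicate, mean ± SD.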
(Tetrazolium dyes change colour on reduction, which living cells bring about.)

Data set [2] can be described thus: Dark toxicity in human A549 cells assessed as reduction in cell viability incubated under dark for 24 hrs measured after 48 hrs by MTT assay. It counts as cell-based. Conditions: read-out: TC50. The method in brief: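 A549 cells seeded at 5×10^4 cells/100 µL per well for 24 h, treated in the dark with […] (so in the source) for 24 h; MTT added 4 h, absorbance 570 nm, 48 h later; viability as OD treated/OD control; triplicate, mean ± SD.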

Data set [3] deals with A549. In words: Induction of apoptosis in human A549 cells assessed as late apoptotic cell in presence of 1J/cm2 light irradiation measured after 4 hrs by annexin V-FITC and propidium iodide staining based flow cytometric analysis (reference value: 0.05%). It counts as functional. The procedure, abridged:
(§1)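 After PDT at 1 J/cm2, A549 cells collected 4 h later, stained with annexin V-FITC and propidium iodide per kit instructions; flow cytometry with at least 10,000 events per sample.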
A general note: Flow cytometry measures light scatter and fluorescence of single cells or particles in a stream.

Another data set has as its system Cavia porcellus. In words: Phototoxicity in guinea pig assessed as change in back skin at 4.5 mg/kg, iv in presence of 10 mW/cm2 light irradiation for 10 mins measured after 1day of light irradiation by H and E staining based microscopic analysis. It counts as organism-based. As to conditions: in vivo.
Data set [4] has as its system Mus musculus. Description: Phototoxicity in ICR mouse assessed as change in skin of the backs 0.45 mg/kg, iv in presence of 10 mW/cm2 light irradiation for 10 mins upto 7 days measured after 1 day of light irradiation by H and E staining based microscopic analysis. It counts as organism-based. Conditions: in vivo.
Data set [5] can be described thus: Drug localization in lysosome of human A549 cells at 1 uM after 4 hrs by lyso-tracker blue based fluorescence microscopic method. It counts as ADME, subcellular. As to conditions: a549, 4 h. The procedure, abridged:
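A549 cells on coverslips at 1×10^4 cells/mL exposed to […] (so in the source) photosensitizer in complete medium for 4 h, washed, fixed in 4% paraformaldehyde 20 min, then probed 30 min at 37 °C with Mito-Tracker Green, Lyso-Tracker Blue or ER-Tracker Green; fluorescence microscopy, three repeats, minimal ambient light.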

The test system of data set [6] is A549. In words: Induction of apoptosis in human A549 cells assessed as caspase-3 activity using Ac-DEVD-pNA as substrate in presence of laser light irradiation measured upto 12 hrs. It counts as functional, cell-based.
Data set [7] relates to A549. Description: Phototoxicity in human A549 cells assessed as reduction in cell viability in presence of irradiation with laser light at 1 J/cm2 by fluorescence microscopic method relative to control. Format: functional. The procedure, abridged:
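A549 cells were grown in F-12K with 10% FBS at 37 °C in 5% CO2. Cells were treated with photosensitizer and exposed to 650 nm laser at 0 or 1 J/cm2, with a laser-alone group. Viable cells were then stained with calcein (green) and nuclei with DAPI (blue), and imaged by fluorescence microscopy.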

Data set [8] relates to A549. Description: Induction of apoptosis in human A549 cells assessed as necrotic cell in presence of 1J/cm2 light irradiation measured after 4 hrs by annexin V-FITC and propidium iodide staining based flow cytometric analysis (reference value: 0.00%). Format: functional. The method in brief:
as §1

The nature of data set [9]: Drug uptake in BALB/c nude mouse xenografted with A549 cells assessed as drug level in tumor tissue at 0.3 mg/kg, iv measured upto 24 hrs by fluorescence assay. It counts as ADME, organism-based, Neoplasm. As to conditions: in vivo. The method in brief:
(§2)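 A549 tumor-bearing mice dosed via tail vein (1 mg/kg in methods; 0.3 mg/kg in text) at tumors ~150–170 mm3, n = 3; whole-body imaging 0–24 h; at 6 and 12 h mice killed, heart, liver, spleen, lung, kidney, brain, tumor imaged ex vivo, excitation 420 nm, emission 650 nm.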

A short description of data set [10]: Drug uptake in BALB/c nude mouse xenografted with A549 cells assessed as drug level in brain at 0.3 mg/kg, iv measured at 12 hrs by fluorescence assay. As to conditions: in vivo. Format: ADME, organism-based. The procedure, abridged: as §2
Data set [11] in a line: Induction of ROS generation in DMF solution assessed as slope of the photodegradation rate of DPBF at 2 uM followed by irradiation measured every 10 secs by spectrophotometric analysis. It counts as functional.
For data set [12], the system named is A549. Description: Photodynamic antitumor activity against human A549 cells xenografted in BALB/c nude mouse assessed as vascular rupture at 0.3 mg/kg, iv incubated for 24 hrs followed by laser light irradiation at 120 J/cm2 measured 24 hrs post light irradiation by H and E staining based histopathological analysis. Format: functional, organism-based. The method in brief: (§3)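 Tumors from PDT-treated A549 xenograft mice (0.3 mg/kg i.v., 650 nm laser 120 J/cm2 at 24 h) excised, fixed in 4% formaldehyde in PBS, paraffin-embedded, sectioned, H&E stained.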
(In general: A xenograft is tissue or cells of one species grown in another, often human tumour cells in immunodeficient mice.)

The test system of data set [13] is Mus musculus. Description: Phototoxicity in ICR mouse assessed as ear weight at 0.45 mg/kg, iv followed by 10 mW/cm2 light irradiation for 10 mins at 1 day after drug challenge measured after 1 day of light irradiation (reference value: 12.6 +/- 1.2 mg). Conditions: in vivo. Format: organism-based.
Data set [14] can be described thus: Octanol/water partition coefficient, logP of compound by shake flask method. It counts as physicochemical. The procedure, abridged:
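Shake-flask method: equilibrium concentrations in octanol and water measured by UV-vis absorbance; log P taken as log of octanol/water concentration ratio (mg/L).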

Data set [15] relates to A549. In words: Cytotoxicity against human A549 cells assessed as apoptotic lesions in absence of light by fluorescence microscopic method. It counts as cell-based.
The subject of data set [16] is A549. In words: Induction of apoptosis in human A549 cells assessed as early apoptotic cell in presence of 1J/cm2 light irradiation measured after 4 hrs by annexin V-FITC and propidium iodide staining based flow cytometric analysis (reference value: 0.07%). It counts as functional. The method in brief:
as §1

Data set [17] has as its system A549. Description: Photodynamic antitumor activity against human A549 cells xenografted in BALB/c nude mouse assessed as reduction in tumor volume at 0.3 mg/kg, iv incubated for 24 hrs followed by laser light irradiation at 120 J/cm2 measured up to 14 days. It counts as functional, organism-based. The method in brief:
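Male BALB/c nude mice (5–6 weeks, 14–16 g) given 2×10^6 A549 cells s.c. in 0.2 mL PBS; at 6–7 mm tumors randomized into ten groups; drug via tail vein, 650 nm diode laser 120 J/cm2 at 180 mW/cm2 24 h later; caliper volume a×b²/2, followed 14 days.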

In data set [18] the test system is A549. Description: Induction of apoptosis in human A549 cells assessed as viable cells in presence of 1J/cm2 light irradiation measured after 4 hrs by annexin V-FITC and propidium iodide staining based flow cytometric analysis (reference value: 99.88%). Format: functional. The procedure, abridged: as §1
Data set [19] has as its system A549. Description: Induction of apoptosis in human A549 cells assessed as late apoptotic cell incubated for 4 hrs under dark condition by annexin V-FITC and propidium iodide staining based flow cytometric analysis (reference value: 0.05%). Conditions: a549, 4 h.
Data set [20] deals with A549. In words: Photodynamic antitumor activity against human A549 cells xenografted in BALB/c nude mouse assessed as necrosis leukocyte infiltration at 0.3 mg/kg, iv incubated for 24 hrs followed by laser light irradiation at 120 J/cm2 measured 24 hrs post light irradiation by H and E staining based histopathological analysis. It counts as functional, organism-based. The method in brief: as §3

Data set [21] in a line: Induction of apoptosis in human A549 cells assessed as viable cells incubated for 4 hrs under dark condition by annexin V-FITC and propidium iodide staining based flow cytometric analysis (reference value: 99.88%). Format: cell-based. Conditions: read-out: Activity.

One may read the pIC50 as the negative decadic logarithm of the IC50, by convention in mol/L. The logP is a log measure of how a compound divides between an organic and an aqueous phase. Turning to `CCCCOC(C)c1c(C)c2cc3nc(c4c5[nH]c(cc6nc(cc1[nH]2)C(C)=C6CC)c(C)c5C(=O)C4)[C@@H](CCC(=O)NCC(=O)CCC(=O)O)[C@@H]3C` (some centres undefined), the pIC50 with A549 [1] is 6.64. The CC50 at 24 h in data set [2] was found to be 2010 nM. For the same compound, the Activity with A549 [3] was 83.88%; in the data set with Cavia porcellus it was “Non-Toxic”; in the data set with Mus musculus [4] it was “Non-Toxic”; in the data set on A549 [7] it was 30.69%; in the data set on A549 [8], 10.92%; in the data set with Mus musculus [13] it was 12.9 mg. Moreover, the Activity result in the data set with A549 [15] was “Non-Toxic”; in the data set on A549 [16], 2.07%; with A549 [18], 3.13%; in the data set with A549 [19], 4.78%. Moreover, the results for the Drug uptake result in data set [5], in data set [9] and in data set [10] were “Active”, “Active” and “Not Active”, respectively. For the same compound, the result in the data set with A549 [6], in the data set on A549 [12], in the data set on A549 [17] and in the data set with A549 [20] was Active. Further, the K in [11] was 0.0313 s⁻¹. The logP in [14] was 2.36. Further, the viability at 4 h in data set [21] is 89.8%.

Consider `CCC1=C(C)c2cc3[nH]c(cc4nc(c5c6[nH]c(cc1n2)c(C)c6C(=O)C5)[C@@H](CCC(=O)NCC(=O)CCC(=O)O)[C@@H]4C)c(C)c3C(C)OCCO` (some centres undefined), for which the pIC50 with A549 [1] was 6.00. Moreover, in data set [2], the CC50 at 24 h came out at 8880 nM. For the same compound, the Activity in the data set on A549 [3] is 67.73%; in the data set on Cavia porcellus, “Non-Toxic”; in the data set on Mus musculus [4], “Non-Toxic”; in the data set with A549 [7] it was 34.15%; with A549 [8], 0.7%; with Mus musculus [13], 13.3 mg. Also, the Activity entry is reported as “Non-Toxic” with A549 [15], 28.92% in the data set on A549 [16], 2.64% in the data set with A549 [18] and 4.7% with A549 [19]. Moreover, the Drug uptake entry in [5] was “Active”; in [9], “Active”; in [10], “Not Active”. The result with A549 [6], with A549 [12], with A549 [17] and with A549 [20] was Active. Besides, in [11], the K was 0.027 s⁻¹. In data set [14], this compound came in with a logP of 1.59. The viability at 4 h in [21] was 87.8%.
